The text below walks through data of ChEMBL document CHEMBL3351998, “Discovery of potent and specific dihydroisoxazole inhibitors of human transglutaminase 2” (J Med Chem, 2014).

The structures appear in SMILES notation. Active and inactive are the calls of the source. The rule behind the calls is not given here.

Assay [1] has as its target T1, Protein-glutamine gamma-glutamyltransferase K (Homo sapiens) (UniProt P22735).
T1 sequence (whole entry): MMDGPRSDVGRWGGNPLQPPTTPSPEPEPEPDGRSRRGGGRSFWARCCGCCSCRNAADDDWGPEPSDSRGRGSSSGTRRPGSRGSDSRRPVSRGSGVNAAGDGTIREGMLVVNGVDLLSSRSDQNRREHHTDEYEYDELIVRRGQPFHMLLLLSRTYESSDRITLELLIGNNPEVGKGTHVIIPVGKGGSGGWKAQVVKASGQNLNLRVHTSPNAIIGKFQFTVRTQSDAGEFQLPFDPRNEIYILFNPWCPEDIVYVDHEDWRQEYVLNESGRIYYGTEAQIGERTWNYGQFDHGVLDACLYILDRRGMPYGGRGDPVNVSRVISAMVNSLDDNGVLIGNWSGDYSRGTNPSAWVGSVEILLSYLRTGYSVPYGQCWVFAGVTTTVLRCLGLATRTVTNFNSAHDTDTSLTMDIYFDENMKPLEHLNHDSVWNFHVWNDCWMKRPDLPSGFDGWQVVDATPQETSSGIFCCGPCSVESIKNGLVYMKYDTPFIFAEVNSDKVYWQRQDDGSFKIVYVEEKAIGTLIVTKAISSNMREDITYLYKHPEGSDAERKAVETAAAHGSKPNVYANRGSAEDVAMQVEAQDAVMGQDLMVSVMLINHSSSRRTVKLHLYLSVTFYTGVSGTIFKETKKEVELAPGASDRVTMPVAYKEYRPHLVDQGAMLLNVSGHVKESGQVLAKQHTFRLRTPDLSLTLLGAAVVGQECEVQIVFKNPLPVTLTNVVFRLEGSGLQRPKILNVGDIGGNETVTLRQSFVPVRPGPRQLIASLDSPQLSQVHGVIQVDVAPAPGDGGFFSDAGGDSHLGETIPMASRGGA
Kind of assay: Inhibition of human transglutaminase 1 using ((benzyloxy)carbonyl)-L-glutaminyl-L-serine peptide substrate assessed as Kinh/Ki ratio by GDH coupled assay. A digest of the protocol: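 Recombinant His-tagged human TG1 from E. coli Rosetta 2 pLysS, final ~0.37 μM, in 200 mM MOPS pH 7.2, 5 mM CaCl2, 10 mM α-ketoglutarate, 300 μM NADH, 36 U/mL GDH. Z-Gln-Ser at 20/40 mM. Inhibitors typically at 100/33.3/11.1/3.7 μM (1% DMSO), added after ≥5 min enzyme pre-equilibration. NADH loss read at 340 nm; progress curves fitted to exponential decay, kinh/Ki from irreversible model.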

The target in assay [2] is T2, Protein-glutamine gamma-glutamyltransferase (Homo sapiens) (UniProt P21980).
T2 sequence (whole entry): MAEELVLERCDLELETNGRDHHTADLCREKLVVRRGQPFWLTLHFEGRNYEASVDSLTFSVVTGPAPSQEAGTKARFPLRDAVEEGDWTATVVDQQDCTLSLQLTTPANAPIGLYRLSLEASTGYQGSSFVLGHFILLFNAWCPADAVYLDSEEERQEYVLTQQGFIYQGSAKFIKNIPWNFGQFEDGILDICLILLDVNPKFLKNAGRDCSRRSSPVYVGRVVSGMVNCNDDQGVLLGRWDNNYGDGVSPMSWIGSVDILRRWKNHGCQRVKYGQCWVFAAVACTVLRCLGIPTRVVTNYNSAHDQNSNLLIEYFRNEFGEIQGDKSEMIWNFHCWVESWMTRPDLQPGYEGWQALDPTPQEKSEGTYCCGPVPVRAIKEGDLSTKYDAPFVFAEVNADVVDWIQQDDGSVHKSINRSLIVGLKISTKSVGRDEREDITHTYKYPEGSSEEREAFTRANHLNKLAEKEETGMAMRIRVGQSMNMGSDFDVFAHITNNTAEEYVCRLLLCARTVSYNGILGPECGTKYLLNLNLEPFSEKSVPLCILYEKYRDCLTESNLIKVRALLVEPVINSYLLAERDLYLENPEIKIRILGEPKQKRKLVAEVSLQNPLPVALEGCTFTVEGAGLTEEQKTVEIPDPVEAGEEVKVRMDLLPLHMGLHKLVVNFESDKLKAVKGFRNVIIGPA
Kind of assay: Inhibition of human transglutaminase 2 using ((benzyloxy)carbony l)-L-glutaminylglycine peptide substrate assessed as Kinh/Ki ratio by GDH coupled assay. A digest of the protocol: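 Human TG2 (V224G variant) or codon-optimized murine TG2, E. coli-expressed, final ~0.34 and 0.22 μM respectively. Buffer: 200 mM MOPS pH 7.2, 5 mM CaCl2, 10 mM α-ketoglutarate, 300 μM NADH, 36 U/mL bovine GDH. Z-Gln-Gly at 10/20 mM. Inhibitors typically at 100/33.3/11.1/3.7 μM, 1% DMSO, added after ≥5 min pre-equilibration. A340 progress curves fitted to exponential decay; kinh/Ki from irreversible inhibition model.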

For `O=C(NC[C@@H]1CC(Br)=NO1)[C@@H]1C[C@H](c2ccccc2)CN1C(=O)OCc1cnc2ccccc2c1`, the Ratio in assay [1] is 17.2; in assay [2], 17.7.

Take `O=C(N[C@@H]1C[C@@H](C(=O)NC[C@@H]2CC(Br)=NO2)N(C(=O)OCc2cnc3ccccc3c2)C1)c1ccccc1O`: the Ratio in assay [1] and in assay [2] was 37.1 each time.

Take `C#Cc1ccc(COC(=O)N2CCC[C@H]2C(=O)NC[C@@H]2CC(Br)=NO2)cc1`: the Ratio in assay [1] is 7.6; in assay [2], 6.4.

`O=C(N[C@@H]1C[C@@H](C(=O)NC[C@@H]2CC(Br)=NO2)N(C(=O)OCc2cnc3ccccc3c2)C1)c1cccc(O)c1`: the Ratio in assay [1] was 18.1; in assay [2], 36.2.

As for `O=C(C[C@@H]1CCCN1C(=O)OCc1cnc2ccccc2c1)NC[C@@H]1CC(Br)=NO1`, the Ratio in assay [1] and in assay [2] was 1.3 throughout.

As to `C[C@H](OC(=O)N1CCC[C@@H]1C(=O)NC[C@@H]1CC(Br)=NO1)c1cnc2ccccc2c1`, the Ratio in assay [1] was 8.7; in assay [2], 3.7.

With `O=C(NC[C@@H]1CC(Br)=NO1)[C@@H]1C[C@@H](c2cccc(O)c2)CN1C(=O)OCc1cnc2ccccc2c1`, the Ratio in assay [1] amounted to 38.7; in assay [2], 52.2.

As to `O=C(NC[C@@H]1CC(Br)=NO1)[C@@H]1CCCN1C(=O)OCc1ccccn1`, the Ratio is 1.6 in assay [1] and 1.2 in assay [2].

For `O=C(NC[C@@H]1CC(Br)=NO1)[C@@H]1CCN1C(=O)OCc1cnc2ccccc2c1`, the results for the Ratio in assay [1] and in assay [2] were 13.6 and 14.4, respectively.

In the case of `O=C(NC[C@@H]1CC(Br)=NO1)[C@@H]1C[C@@H](NC(=O)C2(C(=O)O)CCC2)CN1C(=O)OCc1cnc2ccccc2c1`, the figures for the Ratio in assay [1] and in assay [2] were 11.6 and 14.8, respectively.

Regarding `C[C@@]1(C(=O)NC[C@@H]2CC(Br)=NO2)CCCN1C(=O)OCc1cnc2ccccc2c1`, the Ratio worked out at 2.4 in assay [1] and 2 in assay [2].

With `O=C(NC[C@@H]1CC(Br)=NO1)[C@@H]1CCN(C(=O)OCc2cnc3ccccc3c2)C1`, the Ratio in assay [1] is 25.8; in assay [2] it was 8.8.

On to `O=C(NC[C@@H]1CC(Br)=NO1)[C@@H]1C[C@@H](c2ccc(Cl)cc2)CN1C(=O)OCc1cnc2ccccc2c1`, for which the Ratio in assay [1] is 15.4; in assay [2] it was 12.

With `O=C(NC[C@@H]1CC(Br)=NO1)[C@@H]1C[C@@H](c2cccc(Cl)c2)CN1C(=O)OCc1cnc2ccccc2c1`, the Ratio in assay [1] stood at 41.7; in assay [2], 25.3.

With `O=C(NC[C@@H]1CC(Br)=NO1)[C@@H]1C[C@@H](c2c[nH]c3ccc(F)cc23)CN1C(=O)OCc1cnc2ccccc2c1`, the Ratio came to 48 in assay [1] and 18.4 in assay [2].

Consider `O=C(NC[C@@H]1CC(Br)=NO1)[C@@H]1CCCN1C(=O)OCc1ccncc1`, for which the Ratio is 10.8 in assay [1] and 2.6 in assay [2].

Regarding `O=C(NC[C@@H]1CC(Br)=NO1)[C@@H]1C=C(c2ccccc2)CN1C(=O)OCc1cnc2ccccc2c1`, the Ratio in assay [1] was 18.9; in assay [2], 11.1.

As to `N[C@@H]1C[C@@H](C(=O)NC[C@@H]2CC(Br)=NO2)N(C(=O)OCc2cnc3ccccc3c2)C1`, the figures for the Ratio in assay [1] and in assay [2] were 3.1 and 2.6, respectively.

On to `CC(C)(C)OC(=O)N1CCC[C@H]1C(=O)NC[C@@H]1CC(Br)=NO1`, for which the Ratio in assay [1] was 2.3; in assay [2] it was 2.5.

As to `C[C@H](OC(=O)N1CCC[C@H]1C(=O)NC[C@@H]1CC(Br)=NO1)c1ccc2ccccc2c1`, the Ratio in assay [1] is 11.5; in assay [2] it was 9.

Turning to `C#CCOC(=O)N1CCC[C@H]1C(=O)NC[C@@H]1CC(Br)=NO1`, the Ratio in assay [1] stood at 0.7; in assay [2], 2.4.

Consider `C[C@H](OC(=O)N1CCC[C@@H]1C(=O)NC[C@@H]1CC(Br)=NO1)c1ccc2ccccc2c1`, for which the Ratio in assay [1] was 5.1; in assay [2] it was 2.9.

With `O=C(NC[C@@H]1CC(Br)=NO1)[C@@H]1CCCCN1C(=O)OCc1cnc2ccccc2c1`, the results for the Ratio in assay [1] and in assay [2] were 22.2 and 12, respectively.

On to `O=C(NC[C@@H]1CC(Br)=NO1)[C@@H]1CCCN1C(=O)OCc1cccc(F)c1`, for which the Ratio came out at 5.6 in assay [1] and 3.9 in assay [2].

Turning to `O=C(NC[C@@H]1CC(Br)=NO1)[C@@H]1C[C@@H](c2ccccc2O)CN1C(=O)OCc1cnc2ccccc2c1`, the figures for the Ratio in assay [1] and in assay [2] were 29.5 and 33.8, respectively.

With `CO[C@@H]1C[C@@H](C(=O)NC[C@@H]2CC(Br)=NO2)N(C(=O)OCc2cnc3ccccc3c2)C1`, the figures for the Ratio in assay [1] and in assay [2] were 7.7 and 10.4, respectively.

Consider `Cn1c(COC(=O)N2CCC[C@H]2C(=O)NC[C@@H]2CC(Br)=NO2)nc2ccccc21`, for which the Ratio in assay [1] came to 0.85. Besides, the Ratio result in assay [2] is “inactive”.

Consider `O=C(NC[C@@H]1CC(Br)=NO1)[C@@H]1C[C@@H](F)CN1C(=O)OCc1cnc2ccccc2c1`, for which the Ratio in assay [1] came to 6.7; in assay [2], 7.3.

`O=C(NC[C@@H]1CC(Br)=NO1)[C@@H]1CCCN1C(=O)OCc1cccnc1`: the Ratio in assay [1] was found to be 4.3; in assay [2] it was 4.6.

Regarding `O=C(NC[C@@H]1CC(Br)=NO1)[C@@H]1C[C@@H](Cc2ccccc2)CN1C(=O)OCc1cnc2ccccc2c1`, the Ratio in assay [1] is 23.1; in assay [2], 10.2.

With `O=C(NC[C@@H]1CC(Br)=NO1)[C@@H]1CCCN1C(=O)OCc1ccnc2ccccc12`, the results for the Ratio in assay [1] and in assay [2] were 12 and 2, respectively.

Turning to `O=C(NC[C@@H]1CC(Br)=NO1)[C@@H]1CCCN1C(=O)OCc1nc2ccccc2[nH]1`, the Ratio entry in assay [1] and in assay [2] was “inactive” throughout.

`COc1cccc(COC(=O)N2CCC[C@H]2C(=O)NC[C@@H]2CC(Br)=NO2)c1OC`: in assay [1], the Ratio amounted to 1.7. The Ratio result in assay [2] was “inactive”.

`O=C(NC[C@@H]1CC(Br)=NO1)[C@@H]1CCCN1C(=O)OCc1cccc(OCc2ccccc2)c1`: the Ratio in assay [1] amounted to 3.9; in assay [2] it was 4.8.

`O=C(NC[C@@H]1CC(Br)=NO1)[C@@H]1CCCN1C(=O)OCc1cnc2ccccc2n1`: the Ratio in assay [1] was 15.4; in assay [2] it was 1.6.

Consider `C#CCO[C@@H]1C[C@@H](C(=O)NC[C@@H]2CC(Br)=NO2)N(C(=O)OCc2cnc3ccccc3c2)C1`, for which the Ratio in assay [1] was 7.1; in assay [2], 10.1.

As to `O=C(NC[C@@H]1CC(Br)=NO1)[C@@H]1CCCN1C(=O)OCc1ccccc1`, the Ratio was 4.5 in assay [1] and 4.1 in assay [2].

With `O=C(N[C@@H]1C[C@@H](C(=O)NC[C@@H]2CC(Br)=NO2)N(C(=O)OCc2cnc3ccccc3c2)C1)c1cnccn1`, the Ratio was determined as 12 in assay [1] and 15.7 in assay [2].

Regarding `O=C(N[C@@H]1C[C@@H](C(=O)NC[C@@H]2CC(Br)=NO2)N(C(=O)OCc2cnc3ccccc3c2)C1)c1ccccc1`, the Ratio was determined as 24.6 in assay [1] and 25.8 in assay [2].
